From ChEMBL document CHEMBL4387704, “Design, synthesis and biological evaluation of novel isoindolinone derivatives as potent histone deacetylase inhibitors” (Eur J Med Chem, 2019)
Active and inactive are the calls of the source. The rule behind the calls is not given here.

How the values were obtained:
[1] = test system: CCRF-CEM; test: Growth inhibition of human CCRF-CEM cells assessed as cell growth inhibition at 10 uM incubated for 48 hrs by sulforhodamine B assay; type: functional; conditions: read-out: GI
[2] = Metabolic stability in human liver microsomes assessed as half life at 1 uM preincubated for 10 mins followed by NADPH addition measured upto 60 mins by LC-MS/MS analysis; type: ADME, Microsome
Procedure, shortened: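 Liver microsomes from male SD rat, dog or human at 0.5 mg/mL in 100 mM potassium phosphate pH 7.4 with 1 μM compound. Prewarmed 37 °C 10 min, started with 1 mM NADPH. Stopped at 0, 5, 10, 20, 40, 60 min with cold methanol containing glibenclamide internal standard; supernatant by LC–MS/MS; T1/2 and CLint derived.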

[3] = AUC (0 to infinity) in Sprague-Dawley rat at 10 mg/kg, po by LC-MS/MS analysis; type: ADME, organism-based; parameters: dose 10 mg/kg, time infinity, route oral; conditions: in vivo
Procedure, shortened: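 Male SD rats, 199-214 g, three per route. Single iv dose of 1 mg/kg or oral dose of 10 mg/kg. About 200 μL blood drawn from the jugular vein into heparinized tubes at set times, then spun to plasma. 30 μL plasma precipitated with CH3CN containing verapamil and glibenclamide as internal standards. Plasma drug level measured by LC-MS/MS.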

[4] = target: Histone deacetylase 9 (Homo sapiens) (UniProt Q9UKV0); test: Inhibition of HDAC9 (unknown origin) using Fluor de Lys substrate by fluorescence assay relative to control
Histone deacetylase 9 (Homo sapiens), sequence (Q9UKV0 whole entry, canonical isoform): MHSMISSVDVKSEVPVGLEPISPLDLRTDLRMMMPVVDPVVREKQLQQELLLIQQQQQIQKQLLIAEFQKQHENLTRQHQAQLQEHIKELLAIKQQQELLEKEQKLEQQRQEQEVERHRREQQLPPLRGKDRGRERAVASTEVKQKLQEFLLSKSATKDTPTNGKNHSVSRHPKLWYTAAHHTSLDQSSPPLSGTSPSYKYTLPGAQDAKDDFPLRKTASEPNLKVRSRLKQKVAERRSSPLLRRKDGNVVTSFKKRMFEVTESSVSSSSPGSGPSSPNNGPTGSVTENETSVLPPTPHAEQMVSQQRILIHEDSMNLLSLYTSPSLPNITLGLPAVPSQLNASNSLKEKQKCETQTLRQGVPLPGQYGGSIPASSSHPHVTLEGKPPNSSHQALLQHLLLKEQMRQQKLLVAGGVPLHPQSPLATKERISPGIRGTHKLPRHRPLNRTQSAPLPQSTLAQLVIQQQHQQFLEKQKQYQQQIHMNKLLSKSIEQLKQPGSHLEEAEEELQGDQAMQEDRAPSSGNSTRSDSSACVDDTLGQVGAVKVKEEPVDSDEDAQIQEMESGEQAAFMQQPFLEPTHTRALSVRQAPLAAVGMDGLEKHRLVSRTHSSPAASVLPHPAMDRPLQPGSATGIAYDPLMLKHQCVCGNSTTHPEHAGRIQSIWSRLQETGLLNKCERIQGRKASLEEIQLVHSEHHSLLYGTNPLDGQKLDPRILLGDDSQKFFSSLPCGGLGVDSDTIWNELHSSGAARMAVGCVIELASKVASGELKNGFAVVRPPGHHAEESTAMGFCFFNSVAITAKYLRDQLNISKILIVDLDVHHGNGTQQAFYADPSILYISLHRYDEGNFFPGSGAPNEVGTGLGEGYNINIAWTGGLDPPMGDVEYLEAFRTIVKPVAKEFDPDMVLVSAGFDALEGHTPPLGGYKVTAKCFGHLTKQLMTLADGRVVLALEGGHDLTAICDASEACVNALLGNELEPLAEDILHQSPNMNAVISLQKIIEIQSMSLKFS
Procedure, shortened: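 Recombinant HDAC isoform assays run by a contract lab. Compounds in DMSO, 10-dose IC50 mode, 3-fold serial dilution from 50 μM. Duplicate runs; IC50 from curve fitting.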

[5] = test system: EKVX; test: Growth inhibition of human EKVX cells assessed as cell growth inhibition at 10 uM incubated for 48 hrs by sulforhodamine B assay; type: functional; conditions: read-out: GI

## Nc1cc(F)ccc1NC(=O)c1ccc(CNC(=O)/C=C2\NC(=O)c3ccccc32)cc1
[1]
  inhibition of growth at 10 µM: 84.5%
[2]
  half-life at 1 µM: 4.87 h
[3]
  AUC(0-inf): 1740 ng·h/mL
[4]
  inhibition: inactive
[5]
  inhibition of growth at 10 µM: 11.7%
